Assay results as given in ChEMBL document CHEMBL4673285, “Design, Synthesis, and Biological Evaluation of Linear Aliphatic Amine-Linked Triaryl Derivatives as Potent Small-Molecule Inhibitors of the Programmed Cell Death-1/Programmed Cell Death-Ligand 1 Interaction with Promising Antitumor Effects In Vivo” (J Med Chem, 2020).
Each block holds one molecule with its values, some of them ahead of it. Active and inactive are the calls of the source. The calls are words filed in the database; no cut-off is given here.

Assays:
[1] = target: T1, Programmed cell death 1 ligand 1 (Homo sapiens, UniProt Q9NZQ7); test: Binding affinity to human PD-L1 expressed in CHOK1 cells assessed as inhibition of PD1/PDL1 protein-protein interaction at 500 nM incubated for 30 mins by flow cytometry analysis; type: cell-based; conditions: CHO-K1
How it was run: (§1)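 CHO-K1-hPD-L1 cells, 5 × 10⁵ per tube in PBS with 2% FBS, incubated with hPD-1/Fc (10 μg/mL final) at 4 °C for 30 min. Compound added at 500 nM final and incubated a further 30 min at 4 °C, then stained with APC anti-human IgG Fc. Percentage of hPD-1-bound cells read by flow cytometry. Blocking efficacy calculated against a no-inhibitor positive control and parental CHO-K1 negative control.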

Raji = test: Cytotoxicity against human Raji cells assessed as reduction in cell viability at 100 uM incubated for 24 hrs by Cell-titer glo Luminescent assay; type: cell-based
How it was run: (§2)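 Cells (Raji, RAW 264.7 or donor PBMCs) plated at 1 × 10⁴ per well in medium with 10% FBS. Treated for 24 h at 37 °C, 5% CO₂ with 100, 50, 25, 12.5, 6.25 or 3.125 μM compound, or buffer containing 0.2% DMSO. Viability read by CellTiter-Glo luminescence; killing rate = (1 − RLU compound/RLU control) × 100%; triplicate, mean ± SEM.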

RAW264.7 = test: Cytotoxicity against mouse RAW264.7 cells assessed as reduction in cell viability at 3.125 to 100 uM incubated for 24 hrs by Cell-titer glo Luminescent assay; type: cell-based; conditions: raw264.7, 24 h, dose 3.125-100 µM; how it was run: as §2
[2] = target: T1, Programmed cell death 1 ligand 1; test: Binding affinity to biotinylated human AVI-PD-L1 assessed as association constant by biolayer interferometry
How it was run: (§3)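 Biotinylated human PD-L1/AVI at 10 μg/mL loaded on streptavidin biosensors for 300 s, then baselined. Association with compound at 20 to 0.3125 nM plus 0 nM for 180 s, then dissociation in buffer for 300 s. Data globally fitted to a 1:1 model to give ka and kdis; apparent affinity taken as their ratio.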

[3] = Cytotoxicity against human PBMC cells assessed as reduction in cell viability up to 100 uM incubated for 24 hrs by Cell-titer glo Luminescent assay; type: cell-based; how it was run: as §2
[4] = target: T1, Programmed cell death 1 ligand 1; test: Inhibition of human PD-L1 cocultured in PBMC cells assessed as inhibition of PD1/PDL1 interaction mediated increase in IFN-gamma secretion at 0.1 uM incubated for 72 hrs by ELISA; type: cell-based
How it was run: (§4)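 Healthy-donor PBMCs, 1 × 10⁵ per well in RPMI 1640 with 10% FBS, stimulated with anti-CD3/anti-CD28 (1:1, 0.8 μg/mL final) plus PD-L1/Fc at 10 μg/mL final. Compound added at 0.1 or 1 μM final and cocultured 72 h at 37 °C, 5% CO₂. Supernatant IFN-γ measured by ELISA; quadruplicate, mean ± SEM.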

[5] = target: T1, Programmed cell death 1 ligand 1; test: Inhibition of human PD-L1 cocultured in PBMC cells assessed as inhibition of PD1/PDL1 interaction mediated increase in IFN-gamma secretion at 1 uM incubated for 72 hrs by ELISA relative to control; type: cell-based; how it was run: as §4
[6] = target: T1, Programmed cell death 1 ligand 1; test: Binding affinity to biotinylated human AVI-PD-L1 by biolayer interferometry; how it was run: as §3
[7] = Cytotoxicity against human PBMC cells assessed as reduction in cell viability at 6.3 uM incubated for 24 hrs by Cell-titer glo Luminescent assay; type: cell-based; how it was run: as §2
[8] = target: T1, Programmed cell death 1 ligand 1; test: Binding affinity to human PD-L1 expressed in CHOK1 cells assessed as inhibition of PD1/PDL1 protein-protein interaction at 500 nM incubated for 30 mins by flow cytometry analysis relative to control; type: cell-based; conditions: CHO-K1; how it was run: as §1
[9] = target: T1, Programmed cell death 1 ligand 1; test: Binding affinity to biotinylated human AVI-PD-L1 assessed as dissociation rate constant by biolayer interferometry
[10] = target: Programmed cell death protein 1/Programmed cell death 1 ligand 1 (Homo sapiens, UniProt Q9NZQ7); test: Inhibition of PD1-Tag2/PD-L1-Tag1 (unknown origin) protein-protein interaction preincubated for 15 mins followed by addition of anti-Tag1-Eu3+ and anti-Tag2-XL665 measured after 2.5 hrs by HTRF assay; type: protein-complex assay
How it was run: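 Commercial HTRF kit. Compound incubated with PD-L1-Tag1 and PD1-Tag2 at rt for 15 min, then anti-Tag1-Eu³⁺/anti-Tag2-XL665 conjugate mix added and incubated 2.5 h at rt.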

[11] = target: T1, Programmed cell death 1 ligand 1; test: Inhibition of human PD-L1 cocultured in PBMC cells assessed as inhibition of PD1/PDL1 interaction mediated increase in IFN-gamma secretion at 1 uM incubated for 72 hrs by ELISA; type: cell-based; how it was run: as §4
[12] = target: Leukocyte surface antigen CD47 (Homo sapiens) (UniProt Q08722); test: Binding affinity to human Fc-tagged CD47 at 500 nM measured after 600 sec by biolayer interferometry
[13] = target: Programmed cell death protein 1 (Homo sapiens) (UniProt Q15116); test: Binding affinity to human Fc-tagged PD1 at 500 nM measured after 600 sec by biolayer interferometry
[14] = target: Hepatitis A virus cellular receptor 2 (Homo sapiens) (UniProt Q8TDQ0); test: Binding affinity to human Fc-tagged TIM3 at 500 nM measured after 600 sec by biolayer interferometry
[15] = target: T2, Programmed cell death 1 ligand 2 (Homo sapiens) (UniProt Q9BQ51); test: Binding affinity to human Fc-tagged PDL2 at 500 nM measured after 600 sec by biolayer interferometry
T2 sequence (whole entry): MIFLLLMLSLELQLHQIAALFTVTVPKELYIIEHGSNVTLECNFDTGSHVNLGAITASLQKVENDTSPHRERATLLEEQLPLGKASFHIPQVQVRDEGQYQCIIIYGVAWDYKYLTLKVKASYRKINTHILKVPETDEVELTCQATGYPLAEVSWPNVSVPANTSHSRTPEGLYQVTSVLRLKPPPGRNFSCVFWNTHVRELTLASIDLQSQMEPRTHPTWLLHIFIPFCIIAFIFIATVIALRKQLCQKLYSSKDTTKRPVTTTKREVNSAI

[16] = target: CD27 antigen (Homo sapiens) (UniProt P26842); test: Binding affinity to human Fc-tagged CD27 at 500 nM measured after 600 sec by biolayer interferometry
[17] = target: T1, Programmed cell death 1 ligand 1; test: Binding affinity to human Fc-tagged PDL1 at 500 nM measured after 600 sec by biolayer interferometry
[18] = target: T3, Lymphocyte activation gene 3 protein (Homo sapiens) (UniProt P18627); test: Binding affinity to human Fc-tagged LAG3 at 500 nM measured after 600 sec by biolayer interferometry
T3 sequence (whole entry): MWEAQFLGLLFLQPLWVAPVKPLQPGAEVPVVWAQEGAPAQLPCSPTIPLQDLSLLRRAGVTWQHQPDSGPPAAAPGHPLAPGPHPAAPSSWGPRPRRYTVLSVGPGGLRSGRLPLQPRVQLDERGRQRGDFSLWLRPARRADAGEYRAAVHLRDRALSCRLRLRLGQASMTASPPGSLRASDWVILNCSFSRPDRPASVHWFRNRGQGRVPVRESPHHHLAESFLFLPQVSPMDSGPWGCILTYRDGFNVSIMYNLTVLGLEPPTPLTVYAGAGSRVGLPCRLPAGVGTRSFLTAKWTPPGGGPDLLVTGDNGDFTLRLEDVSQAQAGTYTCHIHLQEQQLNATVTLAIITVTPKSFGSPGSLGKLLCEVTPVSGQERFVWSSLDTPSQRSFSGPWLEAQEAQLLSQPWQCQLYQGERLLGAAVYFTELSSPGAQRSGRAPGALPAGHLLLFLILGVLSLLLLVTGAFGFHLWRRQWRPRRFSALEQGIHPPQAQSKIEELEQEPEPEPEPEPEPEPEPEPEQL

Chain of Programmed cell death protein 1/Programmed cell death 1 ligand 1 (Q15116 whole entry): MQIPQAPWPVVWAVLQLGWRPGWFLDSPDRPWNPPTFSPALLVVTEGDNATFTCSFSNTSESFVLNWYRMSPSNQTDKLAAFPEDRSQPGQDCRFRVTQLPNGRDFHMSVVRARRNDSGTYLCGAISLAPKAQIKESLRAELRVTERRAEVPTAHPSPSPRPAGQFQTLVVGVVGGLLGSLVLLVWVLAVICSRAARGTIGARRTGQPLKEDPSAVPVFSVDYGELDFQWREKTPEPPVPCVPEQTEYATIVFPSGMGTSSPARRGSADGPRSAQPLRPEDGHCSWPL
Chain of Programmed cell death protein 1/Programmed cell death 1 ligand 1 (Q9NZQ7 whole entry): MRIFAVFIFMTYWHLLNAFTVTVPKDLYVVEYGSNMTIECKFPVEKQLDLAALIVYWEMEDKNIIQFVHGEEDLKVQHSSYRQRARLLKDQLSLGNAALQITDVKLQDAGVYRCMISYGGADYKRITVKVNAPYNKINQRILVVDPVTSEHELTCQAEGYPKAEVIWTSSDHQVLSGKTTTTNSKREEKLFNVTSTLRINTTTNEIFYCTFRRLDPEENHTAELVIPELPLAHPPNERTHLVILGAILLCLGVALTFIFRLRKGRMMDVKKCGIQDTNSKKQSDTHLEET
T1 sequence (Q9NZQ7 whole entry): as above
Chain of Programmed cell death protein 1 (Homo sapiens) (Q15116 whole entry): as the sequence (Q15116 whole entry) above
Chain of Leukocyte surface antigen CD47 (Homo sapiens) (Q08722 whole entry): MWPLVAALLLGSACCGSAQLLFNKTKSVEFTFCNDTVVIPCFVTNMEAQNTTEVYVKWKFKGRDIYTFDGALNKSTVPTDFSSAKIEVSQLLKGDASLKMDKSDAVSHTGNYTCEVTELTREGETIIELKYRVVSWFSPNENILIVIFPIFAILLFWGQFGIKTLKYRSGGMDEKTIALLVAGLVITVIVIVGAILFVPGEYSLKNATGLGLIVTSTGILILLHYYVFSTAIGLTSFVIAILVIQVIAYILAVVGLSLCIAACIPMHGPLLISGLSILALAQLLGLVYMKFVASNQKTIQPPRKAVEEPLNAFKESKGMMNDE
Chain of Hepatitis A virus cellular receptor 2 (Homo sapiens) (Q8TDQ0 whole entry): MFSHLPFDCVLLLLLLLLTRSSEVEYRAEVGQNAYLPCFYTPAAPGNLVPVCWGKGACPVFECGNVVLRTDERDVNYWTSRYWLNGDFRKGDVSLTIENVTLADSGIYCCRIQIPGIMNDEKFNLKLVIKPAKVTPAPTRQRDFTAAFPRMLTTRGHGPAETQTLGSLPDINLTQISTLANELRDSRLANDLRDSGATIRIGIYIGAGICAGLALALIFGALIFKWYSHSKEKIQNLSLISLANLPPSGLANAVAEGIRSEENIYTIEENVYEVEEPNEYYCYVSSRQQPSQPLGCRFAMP
Chain of CD27 antigen (Homo sapiens) (P26842 whole entry): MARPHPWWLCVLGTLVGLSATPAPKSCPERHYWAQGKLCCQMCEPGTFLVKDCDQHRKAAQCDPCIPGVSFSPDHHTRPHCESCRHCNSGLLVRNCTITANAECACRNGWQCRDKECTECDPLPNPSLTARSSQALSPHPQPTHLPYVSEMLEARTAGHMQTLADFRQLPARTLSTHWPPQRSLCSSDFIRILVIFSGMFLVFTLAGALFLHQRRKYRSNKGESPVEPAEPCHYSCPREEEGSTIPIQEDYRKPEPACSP

SMILES: Cc1c(CNc2ccc(CN[C@H](CO)C(=O)O)c(OCc3cncc(C#N)c3)c2)cccc1-c1ccccc1
Activity [1]: Active
Activity (Raji): Non-Toxic
Activity (RAW264.7): Non-Toxic
association rate constant (kon) [2]: 8.49 10^5/M/s
Activity [3]: Non-Toxic
inhibition [4]: inactive
inhibition [5]: 42.5%
Dissociation constant (KD) [6]: 2.96 10^-10M
Activity [7]: Non-Toxic
Efficacy [8]: 95.9%
koff [9]: 2.51 10^-4/s

SMILES: Cc1cc(CN[C@H](CO)C(=O)O)c(OCc2cncc(C#N)c2)cc1NCc1cccc(-c2ccccc2)c1Br
IC50 [10]: 31 nM

SMILES: Cc1cc(CN[C@H](CO)C(=O)O)c(OCc2cncc(C#N)c2)cc1NCc1cccc(-c2ccc3c(c2)OCCO3)c1C
IC50 [10]: 44 nM

SMILES: Cc1c(CNc2cc(OCc3cncc(C#N)c3)c(CN[C@H](CO)C(=O)O)cc2Cl)cccc1-c1ccc2c(c1)OCCO2
IC50 [10]: 131 nM

SMILES: COc1cc(NCc2cccc(-c3ccccc3)c2C)c(C)cc1CN[C@H](CO)C(=O)O
IC50 [10]: 253 nM

SMILES: Cc1cc(CN2C[C@@H](O)CC2=O)c(OCc2cncc(C#N)c2)cc1NCc1cccc(-c2ccccc2)c1C
IC50 [10]: 1330 nM

SMILES: N#Cc1cccc(COc2cc(NCc3cccc(-c4ccccc4)c3Br)ccc2CN[C@H](CO)C(=O)O)c1
IC50 [10]: 637 nM

SMILES: Cc1cc(NCc2cccc(-c3ccccc3)c2C)cc(OCc2cncc(C#N)c2)c1CN[C@H](CO)C(=O)O
IC50 [10]: 436 nM

SMILES: Cc1cc(CN[C@H](CO)C(=O)O)c(OCc2ccccc2)cc1NCc1cccc(-c2ccccc2)c1C
IC50 [10]: 2580 nM

SMILES: Cc1cc(CN[C@@H](CO)C(=O)O)c(OCc2cncc(C#N)c2)cc1NCc1cccc(-c2ccccc2)c1C
IC50 [10]: 23 nM

SMILES: Cc1c(CNc2cc(OCc3cncc(C#N)c3)c(CN[C@H](CO)C(=O)O)cc2Cl)cccc1-c1ccccc1
IC50 [10]: 26 nM

SMILES: Cc1cc(CN[C@H](CCO)C(=O)O)c(OCc2cncc(C#N)c2)cc1NCc1cccc(-c2ccccc2)c1C
IC50 [10]: 36 nM

Activity [12]: inactive
Activity [14]: inactive
Activity [16]: inactive
Activity [18]: inactive
SMILES: Cc1c(CNc2ccc(CN[C@H](CO)C(=O)O)c(OCc3cccc(C#N)c3)c2)cccc1-c1ccccc1
Activity [1]: Active
inhibition [11]: inactive
Activity (Raji): Non-Toxic
Activity (RAW264.7): Non-Toxic
Activity [13]: inactive
association rate constant (kon) [2]: 6.51 10^5/M/s
Activity [15]: inactive
Activity [3]: Non-Toxic
inhibition [4]: inactive
Activity [17]: Active
Dissociation constant (KD) [6]: 1.81 10^-9M
Activity [7]: Non-Toxic
Efficacy [8]: 96.1%
koff [9]: 1.18 10^-3/s

SMILES: N#Cc1cncc(COc2cc(NCc3cccc(-c4ccccc4)c3Br)ccc2CN[C@H](CO)C(=O)O)c1
IC50 [10]: 206 nM

SMILES: Cc1cc(NCc2cccc(-c3ccccc3)c2C)cc(OCc2cccc(C#N)c2)c1CN[C@H](CO)C(=O)O
IC50 [10]: 363 nM

SMILES: Cc1c(CN(C)c2ccc(CN[C@H](CO)C(=O)O)c(OCc3cccc(C#N)c3)c2)cccc1-c1ccccc1
IC50 [10]: > 100000 nM

SMILES: COc1cc(NCc2cccc(-c3ccccc3)c2C)c(Cl)cc1CN[C@H](CO)C(=O)O
Activity [1]: Active
Activity (RAW264.7): Non-Toxic
association rate constant (kon) [2]: 1.29 10^6/M/s
Activity [3]: Non-Toxic
inhibition [4]: inactive
inhibition [5]: 40.9%
Dissociation constant (KD) [6]: 5.15 10^-10M
Activity [7]: Non-Toxic
Efficacy [8]: 98.6%
koff [9]: 6.64 10^-4/s
